Data set [1] in a line: Toxicity on uninfected African green monkey kidney cells determined in microscopic evaluation and quantitative neutral red dye uptake assay. The data set is classed as cell-based. Particulars: chlorocebus sabaeus, uninfected African green monkey kidney (Vero) cells. In a few lines: (§1)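 Uninfected cells were seeded as subconfluent monolayers and exposed to compound for 3 days. Viability was judged both by microscopic inspection and by quantitative neutral red dye uptake, giving CC50.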

Data set [2] can be described thus: Toxicity on uninfected human foreskin fibroblast cells determined in microscopic evaluation and quantitative neutral red dye uptake assay. The data set is classed as cell-based. Particulars: uninfected human foreskin fibroblast (HFF) cells. The procedure, abridged:
as §1

The test system of data set [3] is HFF. The data set is described as follows: Antiviral activity against human cytomegalovirus Ad169 (WT) plaque forming unit grown on Human foreskin fibroblast cells upon incubation for 1 hour at 37 degrees C with compound dissolved in DMSO. The data set is classed as functional, cell-based. In a few lines: (§2)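 Plaque reduction: about 50 PFU added per well of a 24-well dish of the appropriate cells, 1 h at 37 °C, then the inoculum was replaced by drug-containing DMEM with 10% FBS and 0.8% carboxymethyl cellulose. DMSO stocks were 200-fold. Plates were held at 37 °C until plaques formed. Plaques were counted microscopically or after crystal violet stain. Percent inhibition was taken against the uninhibited control, with IC50 by linear regression.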

Data set [4] deals with HFF. The experiment in a line: Antiviral activity against human cytomegalovirus Ad169 (V823A) plaque forming unit grown on Human foreskin fibroblast cells upon incubation for 1 hour at 37 degrees C with compound dissolved in DMSO. The data set is classed as functional, cell-based. In a few lines:
as §2

In data set [5] the test system is HFF. The experiment in a line: Antiviral activity against Varicella-Zoster virus (Webster strain) grown on human foreskin fibroblast cells determined by vedduction in plaque formation upon incubation at 37 degrees C with the compound dissolved in DMSO until plaque were formed. The data set is classed as functional, cell-based. The procedure, abridged:
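Monolayers of human foreskin fibroblasts were infected with about 50 PFU per well for 1 h at 37 °C. The inoculum was then replaced with DMEM containing 10% FBS, 0.8% carboxymethyl cellulose and diluted compound from 200-fold DMSO stocks. Plates were incubated at 37 °C until plaques formed. Plaques were counted microscopically or after 0.1% crystal violet staining. IC50 came from linear regression of % inhibition versus untreated controls.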

The test system of data set [6] is HFF. The experiment in a line: Antiviral activity against human cytomegalovirus (Davis strain) grown on human foreskin fibroblast cells determined by reduction in plaque formation upon incubation at 37 degrees C with the compound dissolved in DMSO. The data set is classed as functional, cell-based.
The target of data set [7] is T1, DNA polymerase catalytic subunit (Herpes simplex virus (type 1 / strain 17), UniProt P04293).
T1 sequence (P04293 whole entry): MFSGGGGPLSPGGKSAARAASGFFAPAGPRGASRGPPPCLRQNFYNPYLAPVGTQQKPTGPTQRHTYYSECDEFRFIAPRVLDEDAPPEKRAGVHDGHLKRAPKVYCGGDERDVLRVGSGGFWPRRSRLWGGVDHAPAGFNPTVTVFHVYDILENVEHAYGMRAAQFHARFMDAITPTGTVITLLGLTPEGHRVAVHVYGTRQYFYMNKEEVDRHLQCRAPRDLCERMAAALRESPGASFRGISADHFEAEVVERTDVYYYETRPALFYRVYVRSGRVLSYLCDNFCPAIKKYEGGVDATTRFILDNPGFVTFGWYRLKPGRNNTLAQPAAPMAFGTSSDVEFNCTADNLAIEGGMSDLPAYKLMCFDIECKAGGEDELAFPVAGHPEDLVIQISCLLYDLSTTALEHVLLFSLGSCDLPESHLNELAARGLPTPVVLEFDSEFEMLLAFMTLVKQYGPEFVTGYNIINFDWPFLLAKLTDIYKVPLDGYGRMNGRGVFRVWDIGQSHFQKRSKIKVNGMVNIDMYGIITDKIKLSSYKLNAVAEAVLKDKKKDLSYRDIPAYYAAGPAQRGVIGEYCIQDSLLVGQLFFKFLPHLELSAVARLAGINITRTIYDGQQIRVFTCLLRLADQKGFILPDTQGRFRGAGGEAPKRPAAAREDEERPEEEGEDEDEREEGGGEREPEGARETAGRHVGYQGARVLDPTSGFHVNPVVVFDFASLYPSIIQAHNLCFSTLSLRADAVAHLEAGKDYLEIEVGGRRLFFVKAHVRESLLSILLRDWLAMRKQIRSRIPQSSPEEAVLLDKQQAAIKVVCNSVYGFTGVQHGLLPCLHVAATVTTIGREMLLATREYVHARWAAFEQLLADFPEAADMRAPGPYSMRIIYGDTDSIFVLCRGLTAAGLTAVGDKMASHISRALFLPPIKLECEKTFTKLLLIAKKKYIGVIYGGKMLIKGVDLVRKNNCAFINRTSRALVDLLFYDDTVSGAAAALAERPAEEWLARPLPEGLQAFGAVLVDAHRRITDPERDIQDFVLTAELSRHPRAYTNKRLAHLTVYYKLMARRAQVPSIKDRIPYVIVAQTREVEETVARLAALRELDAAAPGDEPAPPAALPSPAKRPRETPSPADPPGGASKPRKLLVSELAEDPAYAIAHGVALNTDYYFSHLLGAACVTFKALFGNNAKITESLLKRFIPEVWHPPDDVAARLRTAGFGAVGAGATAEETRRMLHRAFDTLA
The data set is described as follows: Inhibition of herpes simplex virus type 1 DNA polymerase (95 uL) activity in a solution containing […] HEPES (pH 7.5), incubation for 12 minutes at 26 degrees C. Set-up: species or system Human alphaherpesvirus 1.

Data set [8] deals with T2, DNA polymerase alpha catalytic subunit (Homo sapiens, UniProt P09884).
T2 sequence (P09884 whole entry): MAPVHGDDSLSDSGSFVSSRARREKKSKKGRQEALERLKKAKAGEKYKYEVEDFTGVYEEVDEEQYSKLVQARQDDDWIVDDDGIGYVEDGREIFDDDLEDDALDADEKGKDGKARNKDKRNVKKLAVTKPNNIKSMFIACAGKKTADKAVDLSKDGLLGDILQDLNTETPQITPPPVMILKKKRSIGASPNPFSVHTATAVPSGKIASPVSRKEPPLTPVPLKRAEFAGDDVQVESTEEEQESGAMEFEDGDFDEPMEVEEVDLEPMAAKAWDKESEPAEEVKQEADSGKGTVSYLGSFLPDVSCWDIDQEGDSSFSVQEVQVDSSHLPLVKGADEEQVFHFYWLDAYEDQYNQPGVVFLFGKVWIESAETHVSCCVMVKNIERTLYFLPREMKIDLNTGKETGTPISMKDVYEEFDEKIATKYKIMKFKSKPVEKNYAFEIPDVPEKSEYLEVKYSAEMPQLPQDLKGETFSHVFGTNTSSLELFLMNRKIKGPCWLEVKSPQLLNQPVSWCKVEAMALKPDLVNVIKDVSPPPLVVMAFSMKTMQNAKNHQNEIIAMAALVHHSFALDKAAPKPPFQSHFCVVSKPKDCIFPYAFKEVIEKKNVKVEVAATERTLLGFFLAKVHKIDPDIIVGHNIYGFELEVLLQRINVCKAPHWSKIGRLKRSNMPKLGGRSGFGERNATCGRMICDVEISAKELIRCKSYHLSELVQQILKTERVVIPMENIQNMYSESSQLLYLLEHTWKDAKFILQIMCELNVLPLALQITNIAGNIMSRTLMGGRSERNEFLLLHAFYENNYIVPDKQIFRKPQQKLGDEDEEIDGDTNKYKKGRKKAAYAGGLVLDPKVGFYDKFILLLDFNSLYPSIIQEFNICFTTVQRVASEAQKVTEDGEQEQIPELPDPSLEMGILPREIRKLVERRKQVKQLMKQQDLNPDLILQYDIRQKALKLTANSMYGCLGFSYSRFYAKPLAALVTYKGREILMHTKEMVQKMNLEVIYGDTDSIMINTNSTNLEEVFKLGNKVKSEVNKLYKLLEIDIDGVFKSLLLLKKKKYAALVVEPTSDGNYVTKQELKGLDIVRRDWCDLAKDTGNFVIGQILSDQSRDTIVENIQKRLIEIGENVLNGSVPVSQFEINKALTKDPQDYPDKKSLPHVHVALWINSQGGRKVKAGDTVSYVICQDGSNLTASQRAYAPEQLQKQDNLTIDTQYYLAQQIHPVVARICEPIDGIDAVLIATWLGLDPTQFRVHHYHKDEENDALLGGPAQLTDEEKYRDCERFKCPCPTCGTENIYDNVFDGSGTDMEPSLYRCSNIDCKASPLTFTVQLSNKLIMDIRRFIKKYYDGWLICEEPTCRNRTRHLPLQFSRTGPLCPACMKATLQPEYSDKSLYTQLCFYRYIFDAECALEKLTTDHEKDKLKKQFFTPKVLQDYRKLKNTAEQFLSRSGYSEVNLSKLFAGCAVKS
The experiment in a line: Inhibition of human alpha DNA polymerase (95 uL) activity in a solution containg […] HEPES (pH 7.5) upon incubation for 12 minutes at 26 degrees C with the compound dissolved in DMSO.

The subject of data set [9] is Vero. The data set is described as follows: Antiviral activity against herpes simplex virus type 1 (KOS strain) grown on human foreskin fibroblast cells determined by vedduction in plaque formation upon incubation at 37 degrees C with the compound dissolved in DMSO until plaque were formed. The data set is classed as functional, cell-based. In a few lines: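 HSV-1 KOS, about 50 PFU per well, was adsorbed for 1 h at 37 °C. The inoculum was then replaced with drug dilutions from 200-fold DMSO stocks in DMEM containing 10% FBS and 0.8% carboxymethyl cellulose. Cultures were kept at 37 °C until plaques appeared. Plaques were counted microscopically or by crystal violet staining (0.1% in 20% ethanol). IC50 came from linear regression of % inhibition relative to the uninhibited control.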

Data set [10] relates to Vero. The experiment in a line: cells. The conditions noted are these: Chlorocebus sabaeus, 1 h.
In data set [11] the test system is Vero. The experiment in a line: cells. The conditions noted are these: Chlorocebus sabaeus, 1 h. This is another data set of the same source.
In data set [12] the test system is Vero. The data set is described as follows: cells. Particulars: Chlorocebus sabaeus, 1 h. This is another data set of the same source.
Data set [13] relates to Vero. The data set is described as follows: cells. The conditions noted are these: Chlorocebus sabaeus, 1 h. The source holds these as a separate data set.
In data set [14] the test system is Vero. The experiment in a line: cells. Particulars: Chlorocebus sabaeus, 1 h. This is another data set of the same source.
For data set [15], the system named is Vero. The experiment in a line: cells. The conditions noted are these: Chlorocebus sabaeus, 1 h. This is another data set of the same source.
The subject of data set [16] is Vero. The experiment in a line: cells. Particulars: Chlorocebus sabaeus, 1 h. This is another data set of the same source.
Data set [17] has as its system Vero. The data set is described as follows: cells. Particulars: Chlorocebus sabaeus, 1 h. This is another data set of the same source.
The subject of data set [18] is Vero. The data set is described as follows: cells. Particulars: Chlorocebus sabaeus, 1 h. The source holds these as a separate data set.

`Nc1nc2c(ncn2COC(CO)CO)c(=O)[nH]1` [GANCICLOVIR]: the half-maximal cytotoxic concentration (CC50) in [1] and in data set [2] was above 100 µM in each case. In addition, the IC50 in the data set on HFF [3] and with HFF [4] was 0.8 µM throughout.

Turning to `Cn1cc(C(=O)NCc2ccc(Cl)cc2)c(=O)c2cc(CCCO)sc21`, the IC50 was 0.09 µM in the data set on HFF [5]; 0.6 µM in the data set on HFF [6]; 0.5 µM in [7]; above 40 µM in data set [8]; 3 µM in the data set with Vero [9]. The 50% cytotoxic concentration (CC50) in data set [1] and in [2] was above 100 µM each time.

As to `Nc1nc2c(ncn2COCCO)c(=O)[nH]1` [ACYCLOVIR], the IC50 in the data set on Vero [10] is above 10 µM; with Vero [11], 4.4 µM; in the data set with Vero [12], 3.5 µM; in the data set on Vero [13] it was 2.4 µM; in the data set with Vero [14], above 10 µM; in the data set with Vero [15], 5.4 µM. Further, the IC50 was above 10 µM in the data set with Vero [16], 2.8 µM in the data set on Vero [17] and above 10 µM with Vero [18]. For the same compound, the half-maximal cytotoxic concentration (CC50) in data set [1] and in [2] was above 100 µM in each case.
